Pf gametocyte: late stage P. falciparum gametocyte viability inhibitors, primary screen, ATP luminescence, HTS; inhibition, % at 10.9 µM; 150,000 compounds, 0.065% hits; P. falciparum stage V gametocytes, 24 h;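 active means inhibition above the mean plus 3 SD of compounds within the control limits, set per campaign, cut at about 38% in these data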;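 further: 0% = DMSO wells and 100% = medium only without gametocytes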
RBBP9 inhibitor: human RBBP9 inhibitors, primary screen, biochemical, fluorescence polarization, FP-Rh probe, HTS | 220,000 compounds, 0.2% hits | Serine hydrolase RBBP9 (Homo sapiens), O75884 | inhibition, % at 7.94 µM | recombinant RBBP9;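 active means inhibition above the campaign mean of all tested compounds plus 3 SD, cut at about 14% in these data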;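 further: plate controls were DMSO wells with RBBP9 for no effect and wells lacking RBBP9 protein for full effect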
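Measured by – fluorescence polarization · Test system – RBBP9 protein · Input – 2.5 µM RBBP9 dispensing solution, before mixing · Measure – percent inhibition from mP, scaled between DMSO and no-protein wells · Benchmarks – DMSO-treated enzyme wells and wells lacking RBBP9 · Times – preincubation 30 min plus labeling 45 min at 25 °C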
Calpain2 inh: inhibitors of pig calpain II, primary screen, biochemical, fluorogenic peptide substrate, 1536-well; 220,000 compounds, 0.37% hits; purified calpain II, 30 min; inhibition, % at 16 µM;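 active means inhibition above about 50%, limit read from the data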
Wee1 stabilizer: Wee1 degradation inhibitors, primary screen, cell-based, HeLa, Wee1K328M-luciferase, luminescence. HeLa Luc-Wee1K328M stability; 100% = proteasome inhibitor MG132 effect. reporter increase, % at 5 µM. 220,000 compounds, 1.2% hits;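 active means activation above the mean of all tested compounds plus 3 SD, set per screening run, cut at about 8.8% in these data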;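 further: cells exposed to compound for 20 h before luminescence read; 0% = DMSO alone and 100% = MG132 at 30 µM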
Target sequence (P30291 whole entry K328M): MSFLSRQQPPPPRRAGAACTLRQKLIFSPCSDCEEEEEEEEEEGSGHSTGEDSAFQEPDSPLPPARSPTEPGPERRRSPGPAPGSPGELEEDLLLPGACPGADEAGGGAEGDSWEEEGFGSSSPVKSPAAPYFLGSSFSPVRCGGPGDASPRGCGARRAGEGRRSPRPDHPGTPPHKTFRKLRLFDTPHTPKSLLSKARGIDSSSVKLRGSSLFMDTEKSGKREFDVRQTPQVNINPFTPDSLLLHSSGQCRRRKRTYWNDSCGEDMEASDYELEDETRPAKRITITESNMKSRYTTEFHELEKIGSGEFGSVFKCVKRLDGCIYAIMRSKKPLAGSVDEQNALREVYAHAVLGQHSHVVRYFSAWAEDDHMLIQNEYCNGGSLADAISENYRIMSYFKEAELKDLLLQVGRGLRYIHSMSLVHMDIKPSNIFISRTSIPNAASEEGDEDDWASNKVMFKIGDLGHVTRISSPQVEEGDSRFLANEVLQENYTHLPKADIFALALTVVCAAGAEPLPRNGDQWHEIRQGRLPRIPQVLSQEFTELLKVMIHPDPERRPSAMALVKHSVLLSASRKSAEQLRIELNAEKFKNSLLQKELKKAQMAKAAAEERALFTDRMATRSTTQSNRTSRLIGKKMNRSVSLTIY
zVAD death inh: inhibitors of zVAD-triggered necroptosis, primary screen, L929 cells | L929 zVAD necroptosis rescue, ATP luminescence, 24 h; with zVAD 60 µM | viability rescue, % at 10 µM | 220,000 compounds, 0.38% hits;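 active means activation, scaled between plate controls, above about 75%, limit read from the data; inactive means activation under that limit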;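 further: 0% = zVAD with DMSO and 100% = DMSO alone without zVAD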
TNF necrop inh: inhibitors of TNF-alpha triggered necroptosis, primary screen, cell-based, Jurkat FADD-/-, single concentration | Jurkat FADD-/- TNF necroptosis rescue, ATP luminescence, 24 h; 0 = TNF only, 100 = no-TNF cells | activation (protection from cell death), % at 10 µM | 220,000 compounds, 0.068% hits | AID 463075, 2010;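 active means activation, meaning protection from cell death, of at least 50% relative to plate controls; inactive means activation below 50%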;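 further: necroptosis triggered by 40 ng/mL TNF-alpha added together with compound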
zVAD death conf: inhibitors of zVAD-triggered necroptosis in L929, confirmation, L929 cells, duplicate runs; shares compounds with zVAD death inh; L929 zVAD-induced necroptosis rescue, ATP luminescence, 24 h; activation (protection from necroptosis), % at 10 µM; 760 compounds, 16% hits;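 active means mean protection from necroptosis of at least 50% over duplicate tests; inactive means mean protection below 50%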;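 further: 0% = cells with zVAD alone and 100% = vehicle cells without zVAD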
* marks the source's active call; other numbers are inactive results; . = not tested or not shown. The list is not random: actives were taken first. Their share in the collection is about 2.1%.

SMILES	Pf gametocyte	RBBP9 inhibitor	Calpain2 inh	Wee1 stabilizer	zVAD death inh	TNF necrop inh	zVAD death conf
O=c1cc(-c2cccnc2)oc2c1ccc1ccccc12	-12.3	-4.2	-210.2	-1.9	75.3*	-10.7	2.4
O=c1cc(N2CCN(c3cccc(Cl)c3)CC2)[nH]c(=O)n1C1CCCCC1	.	-6.4	4.9	-0.1	81.2*	32.5	44.0
COc1cc(NC(=O)c2cccnc2Sc2ccc(Cl)cc2)cc(OC)c1OC	-10.9	-2.1	-11.6	-1.9	76.9*	3.5	41.7
O=C(NCCc1ccccc1)C(=O)NCC1CCCO1 (stereo not drawn)	4.6	-10.1	-23.6	-1.5	-0.1	0.3	.
CCOC(=O)C1(CCOc2ccccc2)CCN(C(=O)CCSC)CC1	-23.1	.	.	.	.	.	.
CC1CCCC(NC(=O)CCNS(=O)(=O)c2ccc(Br)cc2)C1C (stereo not drawn)	.	-6.6	-15.1	0.0	77.3*	0.7	6.6
CC(C)C(=O)Nc1nc2ccc(S(C)(=O)=O)cc2s1	-19.3	-8.2	22.7	-3.0	84.0*	-10.1	9.2
COc1ccc(/C=N/Nc2nc3ccccc3[nH]2)cc1OC	-6.2	-10.2	-0.1	0.6	78.9*	39.6	48.7
Cc1ccc2c(c1)nnn2C1CCN(CC(=O)Nc2ccc3c(c2)OCCO3)CC1	.	-3.9	-12.8	-2.8	1.7	1.3	.
Cc1ccc(C(=O)Nc2cccc(C(F)(F)F)c2)cc1Nc1ncnc2nc[nH]c12	.	.	-15.9	.	82.3*	-4.0	71.6*
O=C(Cc1ccccc1[N+](=O)[O-])NCc1ccc(Cl)cc1	20.0	-11.3	4.8	-1.4	.	3.7	.
Cc1ccc(NC(=O)c2cc(-c3ccco3)nc3ccccc23)cc1S(=O)(=O)N1CCOCC1	.	-5.4	-181.0	-0.6	77.4*	-2.3	10.0
Cc1cc(C)nc(SCC(=O)c2c(N)n(C)c(=O)n(C)c2=O)n1	.	-3.8	-17.6	-0.8	75.6*	-2.6	-0.3
CC(C)Nc1nc(SCC(=O)Nc2ccccc2)nc(N2CCOCC2)n1	7.5	-0.9	31.0	-1.0	-1.2	-1.0	.
O=C(CSc1nnc(NC2CCCCC2)s1)Nc1ccc2c(c1)C(=O)c1ccccc1C2=O	4.0	-1.5	-143.8	0.7	80.2*	11.5	89.7*
O=C(Nc1ncc2c(n1)-c1ccccc1CC2)C1CC1	30.2	-19.2	19.6	-2.5	76.1*	-4.2	2.2
Cc1ccc(C)c(SCC(=O)OC/C(O)=C(\C#N)c2nc3ccccc3[nH]2)c1	5.8	-7.6	-30.6	0.2	78.4*	-1.5	29.2
Cc1cc2oc(=O)cc(CSc3nc(N)cc(N)n3)c2cc1C	-4.5	-2.7	17.8	1.6	-0.5	-4.0	.
CCOC(=O)c1cnc2c(-c3cccc(Br)c3)cnn2c1C	.	4.0	-25.0	7.1	1.1	2.1	.
COc1ccc(-c2cnc[nH]2)cc1	-9.1	-1.6	-15.3	-1.0	1.4	0.1	.
COc1ccc(-n2cnnc2SCC(=O)Nc2cc(C(C)(C)C)nn2-c2ccccc2)cc1	0.9	-10.9	21.9	-1.4	85.1*	16.9	81.0*
Nc1ccc(Sc2ccccc2)nc1	18.4	.	.	.	.	.	.
COc1ccccc1NC(NC(=O)c1cccnc1)C(Cl)(Cl)Cl (stereo not drawn)	-15.9	-3.6	6.9	3.8	-0.3	1.0	.
CC(C)(C)c1ccc(C(=O)Nc2ccc(S(N)(=O)=O)cc2)cc1	.	-1.4	25.0	1.8	83.2*	0.1	34.2
CCOc1cc(/C=C(\C#N)c2[nH]nc(N)c2C#N)ccc1O	11.1	2.9	-39.9	-2.9	81.4*	2.1	39.3
SMILES	Pf gametocyte	RBBP9 inhibitor	Calpain2 inh	Wee1 stabilizer	zVAD death inh	TNF necrop inh	zVAD death conf
Cc1nc2ccccc2nc(=O)c1NNc1ccccc1	4.5	4.9	12.7	3.1	76.5*	4.7	3.2
CCC(SC1=NCCS1)C(=O)Nc1nnc(-c2ccccc2OC)s1 (stereo not drawn)	.	-11.1	-20.1	-1.2	83.2*	2.8	1.3
O=c1[nH]c2ccccc2nc1/C=C/c1ccccc1	0.3	4.0	-92.1	-2.4	78.1*	1.1	29.3
N#Cc1cc([N+](=O)[O-])cnc1NCC(O)CO (stereo not drawn)	14.7	2.4	-38.6	-1.6	0.2	-2.9	.
O=C(O)c1cnc2ccccc2n1	.	-3.2	-3.0	-1.4	0.9	1.3	.
O=C(CSc1ncccn1)NCc1ccc(Cl)cc1	13.9	-4.7	13.4	4.1	0.0	0.5	.
O=C(Nc1ccc(-c2nc3ccccc3[nH]2)cc1)c1c(F)c(F)c(F)c(F)c1F	-11.2	-5.3	-67.3	-1.3	1.2	0.8	.
CCOc1ccccc1NC(=S)NCCc1ccccc1	-35.9	-7.1	7.7	0.9	0.0	-8.9	.
Cc1ccc(-c2noc(N=O)c2NO)cc1	6.0	0.6	21.6	0.0	0.4	1.6	.
COc1ccc(-c2cc(N3C(=O)Nc4ccccc4N3O)n[nH]2)cc1	0.8	-3.3	-7.1	0.3	0.7	2.0	.
Cc1ccc2c(CN3CCOCC3)cc(=O)oc2c1	-7.0	-1.8	11.9	-2.7	1.5	3.1	.
O=Nc1c2ccc[nH]c-2c2ccc([N+](=O)[O-])cc12	19.4	-3.8	13.3	-2.6	75.3*	0.7	0.1
CCCCN(CCCC)C(=O)C[n+]1cccc(/C=N/O)c1	9.2	-5.3	-16.9	2.3	2.8	0.4	.
CCn1nccc1C(=O)Nc1nccs1	.	-2.4	9.3	-1.9	85.3*	3.6	37.4
O=C(CSc1nc2ccc(Cl)cc2[nH]1)N1CCN(C(=O)c2ccco2)CC1	-2.5	-2.9	-8.2	-2.0	85.3*	2.4	48.5
CN(C)C=NC(=O)/C(C#N)=C1\CCc2ccccc2N1	11.5	2.7	22.0	3.7	83.4*	15.5	6.0
O=C1CCCC(=O)N1c1ccc(Oc2ccc(Cl)cc2)cc1	.	-4.7	4.5	3.7	0.8	0.9	.
O=C(Cn1c(=O)sc2ccccc21)Nc1ccccc1	.	5.6	-25.0	-1.5	0.1	2.2	.
Cc1[nH]n(-c2ccccc2)c(=O)c1C=NC1CCCCCC1	.	1.0	-0.6	-0.2	79.5*	3.0	34.0
O=C(CCl)Nc1c[nH]c(=O)[nH]c1=O	5.0	-8.8	25.2	0.0	80.6*	44.5	12.3
NS(=O)(=O)c1ccc(N/C=C/C(=O)c2ccc(Br)cc2)cc1	16.9	-3.9	-17.5	0.4	75.9*	-1.4	15.5
